In ChEMBL document CHEMBL4257569, “Novel KV7 ion channel openers for the treatment of epilepsy and implications for detrusor tissue contraction” (Bioorg Med Chem Lett, 2018):
Values after ≈ are worked out from the molar mass of the structure shown. Active and inactive are the calls of the source.

What was measured:
[1] = target: T1, Voltage-gated potassium channel, KQT; KCNQ2(Kv7.2)/KCNQ3(Kv7.3) (Homo sapiens) (UniProt O43526+O43525); test: Activation of human wild type Kv7.2/7.3 expressed in CHO cells assessed as 86Rb efflux at 0.001 to 100 uM after 10 mins by microbeta liquid scintillation counting analysis; assay type: cell-based
[2] = target: Voltage-gated potassium channel, KQT; KCNQ2(Kv7.2)/KCNQ3(Kv7.3) (Homo sapiens, UniProt O43525+O43526); test: Activation of human Kv7.2/7.3 by patch clamp method
Sequence of Voltage-gated potassium channel, KQT; KCNQ2(Kv7.2)/KCNQ3(Kv7.3) (O43526 whole entry): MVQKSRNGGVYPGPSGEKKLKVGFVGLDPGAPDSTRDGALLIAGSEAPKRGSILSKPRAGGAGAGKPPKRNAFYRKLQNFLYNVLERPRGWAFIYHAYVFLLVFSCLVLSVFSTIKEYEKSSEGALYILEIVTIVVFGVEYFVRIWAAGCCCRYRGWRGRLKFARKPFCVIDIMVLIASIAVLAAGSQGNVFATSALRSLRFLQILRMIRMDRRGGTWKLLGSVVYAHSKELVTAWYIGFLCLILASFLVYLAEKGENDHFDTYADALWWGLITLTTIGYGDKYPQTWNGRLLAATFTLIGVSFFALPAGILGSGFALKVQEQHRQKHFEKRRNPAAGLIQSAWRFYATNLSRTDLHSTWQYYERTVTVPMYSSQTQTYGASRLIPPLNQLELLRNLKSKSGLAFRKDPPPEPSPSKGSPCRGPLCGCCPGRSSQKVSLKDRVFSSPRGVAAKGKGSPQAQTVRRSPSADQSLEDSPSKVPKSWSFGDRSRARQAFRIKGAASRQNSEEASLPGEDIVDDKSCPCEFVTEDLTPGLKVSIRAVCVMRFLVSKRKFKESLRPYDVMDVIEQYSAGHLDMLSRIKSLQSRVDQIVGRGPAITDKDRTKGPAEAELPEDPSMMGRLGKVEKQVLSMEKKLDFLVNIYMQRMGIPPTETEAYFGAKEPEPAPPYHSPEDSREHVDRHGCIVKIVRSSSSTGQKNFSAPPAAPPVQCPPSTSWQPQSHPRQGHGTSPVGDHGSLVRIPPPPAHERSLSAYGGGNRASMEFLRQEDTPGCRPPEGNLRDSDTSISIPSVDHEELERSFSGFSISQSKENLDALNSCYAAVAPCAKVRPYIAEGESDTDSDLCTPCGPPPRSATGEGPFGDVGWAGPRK
Sequence of Voltage-gated potassium channel, KQT; KCNQ2(Kv7.2)/KCNQ3(Kv7.3) (O43525 whole entry): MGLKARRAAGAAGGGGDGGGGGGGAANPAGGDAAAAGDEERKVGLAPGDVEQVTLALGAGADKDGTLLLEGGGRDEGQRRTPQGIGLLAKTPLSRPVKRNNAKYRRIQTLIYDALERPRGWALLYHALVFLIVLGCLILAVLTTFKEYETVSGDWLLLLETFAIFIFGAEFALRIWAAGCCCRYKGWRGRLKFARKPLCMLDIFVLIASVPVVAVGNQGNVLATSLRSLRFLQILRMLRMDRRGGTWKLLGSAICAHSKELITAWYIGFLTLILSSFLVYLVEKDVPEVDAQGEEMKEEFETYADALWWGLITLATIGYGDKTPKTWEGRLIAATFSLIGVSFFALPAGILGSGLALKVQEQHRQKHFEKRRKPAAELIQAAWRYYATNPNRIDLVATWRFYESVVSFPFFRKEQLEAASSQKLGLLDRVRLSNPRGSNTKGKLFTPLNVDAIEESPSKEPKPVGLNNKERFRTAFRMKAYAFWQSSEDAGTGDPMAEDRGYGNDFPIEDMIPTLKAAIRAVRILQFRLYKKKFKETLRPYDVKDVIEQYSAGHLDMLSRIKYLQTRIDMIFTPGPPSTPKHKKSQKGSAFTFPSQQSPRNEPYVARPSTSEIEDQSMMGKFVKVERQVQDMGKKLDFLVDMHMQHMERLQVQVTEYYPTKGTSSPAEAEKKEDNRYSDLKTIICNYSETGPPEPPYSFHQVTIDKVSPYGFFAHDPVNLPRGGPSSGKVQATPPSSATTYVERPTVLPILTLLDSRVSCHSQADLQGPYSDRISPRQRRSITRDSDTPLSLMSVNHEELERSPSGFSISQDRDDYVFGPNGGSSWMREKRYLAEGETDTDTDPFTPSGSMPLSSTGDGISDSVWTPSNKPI
Summary of the method: (§1)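 Kv7.2/7.3 EC50s were measured on the IonWorks Quattro (IWQ) automated patch-clamp platform. Efficacy is expressed as % of the maximal response to the reference opener ML213.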

Mus musculus [3] = test: Toxicity in CD-1 mouse at 10 to 60 mg/kg, po by rotarod test; assay type: organism-based; settings: in vivo
[4] = Activation of human Kv7.2 W236L mutant/Kv7.3 W265L mutant expressed in CHO cells assessed as 86Rb efflux at 0.001 to 100 uM after 10 mins by microbeta liquid scintillation counting analysis; assay type: cell-based
Mus musculus [5] = test: Anti-seizure activity in CD-1 mouse assessed as increase in seizure threshold at 10 to 60 mg/kg, po by maximal electroshock-threshold test; assay type: functional, organism-based
[6] = target: T2, Potassium voltage-gated channel subfamily KQT member 4 (Homo sapiens, UniProt P56696); test: Activation of human Kv7.4 by patch clamp method
T2 sequence (P56696 whole entry): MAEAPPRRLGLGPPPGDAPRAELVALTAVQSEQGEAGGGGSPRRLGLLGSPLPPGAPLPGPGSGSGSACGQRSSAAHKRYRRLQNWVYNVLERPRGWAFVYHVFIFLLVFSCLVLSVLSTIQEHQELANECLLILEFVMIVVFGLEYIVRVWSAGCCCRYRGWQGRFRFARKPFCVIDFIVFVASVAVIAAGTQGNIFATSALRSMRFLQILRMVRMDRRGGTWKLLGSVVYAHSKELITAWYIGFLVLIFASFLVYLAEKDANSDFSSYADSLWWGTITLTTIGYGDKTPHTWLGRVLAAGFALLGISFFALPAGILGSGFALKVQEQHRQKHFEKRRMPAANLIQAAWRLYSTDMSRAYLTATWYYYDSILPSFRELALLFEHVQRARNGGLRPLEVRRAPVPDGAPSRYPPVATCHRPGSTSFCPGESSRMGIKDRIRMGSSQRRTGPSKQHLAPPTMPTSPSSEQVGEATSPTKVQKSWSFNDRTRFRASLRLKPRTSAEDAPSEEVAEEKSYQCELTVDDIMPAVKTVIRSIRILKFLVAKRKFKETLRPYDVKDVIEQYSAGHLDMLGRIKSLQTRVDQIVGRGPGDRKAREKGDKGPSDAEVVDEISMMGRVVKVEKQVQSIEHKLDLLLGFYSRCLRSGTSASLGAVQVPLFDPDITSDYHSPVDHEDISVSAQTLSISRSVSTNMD

[7] = target: Voltage-gated potassium channel KCNQ3/KCNQ5 (Homo sapiens, UniProt O43525+Q9NR82); test: Activation of human Kv7.3/7.5 by patch clamp method
Sequence of Voltage-gated potassium channel KCNQ3/KCNQ5 (O43525 whole entry): as the sequence (O43525 whole entry) above
Sequence of Voltage-gated potassium channel KCNQ3/KCNQ5 (Q9NR82 whole entry): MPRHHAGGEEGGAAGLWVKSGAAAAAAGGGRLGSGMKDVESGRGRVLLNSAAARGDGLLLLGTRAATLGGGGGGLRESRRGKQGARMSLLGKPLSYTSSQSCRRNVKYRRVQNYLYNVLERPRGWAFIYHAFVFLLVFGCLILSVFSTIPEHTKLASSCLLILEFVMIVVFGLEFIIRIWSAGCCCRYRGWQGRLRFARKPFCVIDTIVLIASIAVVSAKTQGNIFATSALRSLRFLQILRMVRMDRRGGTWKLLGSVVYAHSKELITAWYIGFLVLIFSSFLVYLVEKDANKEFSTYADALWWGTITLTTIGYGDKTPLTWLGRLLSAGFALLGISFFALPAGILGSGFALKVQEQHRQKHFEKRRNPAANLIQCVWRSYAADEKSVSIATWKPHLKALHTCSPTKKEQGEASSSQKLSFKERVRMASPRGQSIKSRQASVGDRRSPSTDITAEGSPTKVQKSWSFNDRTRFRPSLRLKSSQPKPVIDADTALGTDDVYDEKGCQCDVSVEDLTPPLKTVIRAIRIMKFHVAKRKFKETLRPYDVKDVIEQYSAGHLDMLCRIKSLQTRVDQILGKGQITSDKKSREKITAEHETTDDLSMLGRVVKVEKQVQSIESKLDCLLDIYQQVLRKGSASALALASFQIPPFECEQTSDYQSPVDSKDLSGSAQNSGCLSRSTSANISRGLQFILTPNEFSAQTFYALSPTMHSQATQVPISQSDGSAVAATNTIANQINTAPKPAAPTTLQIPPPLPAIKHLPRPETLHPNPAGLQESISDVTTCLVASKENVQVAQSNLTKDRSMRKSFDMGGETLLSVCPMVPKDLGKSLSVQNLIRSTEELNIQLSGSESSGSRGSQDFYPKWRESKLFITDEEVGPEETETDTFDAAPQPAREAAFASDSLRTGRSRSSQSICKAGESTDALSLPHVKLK

[8] = Clearance in human liver microsomes; assay type: ADME, microsome
P-gp = test: Substrate activity at P-gp (unknown origin) assessed as efflux ratio; assay type: ADME; settings: human, not told
[9] = target: T1, Voltage-gated potassium channel, KQT; KCNQ2(Kv7.2)/KCNQ3(Kv7.3) (Homo sapiens); test: Activation of human Kv7.2/7.3 by patch clamp method relative to ML213; summary of the method: as §1
[10] = Kinetic aqueous solubility of the compound by CAD or CLND method; assay type: physicochemical; settings: buffer; read-out: Kinetic_solubility
[11] = target: T1, Voltage-gated potassium channel, KQT; KCNQ2(Kv7.2)/KCNQ3(Kv7.3) (Homo sapiens); test: Activation of human Kv7.2/7.3 assessed as difference in G-V midpoint between pre-compound and post-compound conditions at 3 uM at -90 mV holding potential by QPatch method; assay type: protein-complex assay
Mus musculus [12] = test: Anti-seizure activity in CD-1 mouse model of pentylenetetrazol-induced tonic seizures assessed as effect on time to onset of seizure at 10 to 60 mg/kg, po; assay type: functional, organism-based
[13] = Inhibition of carbachol-induced contraction in human bladder at 10 uM; assay type: tissue-based, Urinary bladder
Mus musculus [14] = test: Anti-seizure activity in CD-1 mouse model of pentylenetetrazol-induced clonic seizures assessed as effect on time to onset of seizure at 10 to 60 mg/kg, po; assay type: functional, organism-based
[15] = target: T1, Voltage-gated potassium channel, KQT; KCNQ2(Kv7.2)/KCNQ3(Kv7.3) (Homo sapiens); test: Activation of human Kv7.2/7.3 assessed as difference in G-V midpoint between pre-compound and post-compound conditions at 10 uM at -90 mV holding potential by QPatch method; assay type: protein-complex assay
[16] = Clearance in iv dosed mouse; assay type: ADME, organism-based; settings: in vivo
Mus musculus [17] = test: Dose normalized AUC (0 to t) in iv dosed mouse; assay type: ADME, organism-based; settings: in vivo
[18] = target: T1, Voltage-gated potassium channel, KQT; KCNQ2(Kv7.2)/KCNQ3(Kv7.3) (Homo sapiens); test: Activation of human Kv7.2/7.3 assessed as difference in G-V midpoint between pre-compound and post-compound conditions at 0.016 uM at -90 mV holding potential by QPatch method; assay type: protein-complex assay
[19] = target: T1, Voltage-gated potassium channel, KQT; KCNQ2(Kv7.2)/KCNQ3(Kv7.3) (Homo sapiens); test: Activation of human Kv7.2/7.3 assessed as difference in G-V midpoint between pre-compound and post-compound conditions at 0.4 uM at -90 mV holding potential by QPatch method; assay type: protein-complex assay
[20] = target: T1, Voltage-gated potassium channel, KQT; KCNQ2(Kv7.2)/KCNQ3(Kv7.3) (Homo sapiens); test: Activation of human Kv7.2/7.3 assessed as difference in G-V midpoint between pre-compound and post-compound conditions at 0.08 uM at -90 mV holding potential by QPatch method; assay type: protein-complex assay
[21] = Activation of Kv7 from rat cortical neurons assessed as reduction in spontaneous neuronal firing activity after 15 mins by multi-electrode array method; settings: 0.25 h
[22] = target: T1, Voltage-gated potassium channel, KQT; KCNQ2(Kv7.2)/KCNQ3(Kv7.3) (Homo sapiens); test: Activation of human Kv7.2/7.3 assessed as difference in G-V midpoint between pre-compound and post-compound conditions at 2 uM at -90 mV holding potential by QPatch method; assay type: protein-complex assay
[23] = Ratio of drug level in brain to blood of iv dosed mouse; assay type: ADME, organism-based; settings: brain and blood
[24] = target: T1, Voltage-gated potassium channel, KQT; KCNQ2(Kv7.2)/KCNQ3(Kv7.3) (Homo sapiens); test: Activation of human Kv7.2/7.3 assessed as difference in G-V midpoint between pre-compound and post-compound conditions at 0.24 uM at -90 mV holding potential by QPatch method; assay type: protein-complex assay
[25] = target: T1, Voltage-gated potassium channel, KQT; KCNQ2(Kv7.2)/KCNQ3(Kv7.3) (Homo sapiens); test: Activation of human Kv7.2/7.3 assessed as difference in G-V midpoint between pre-compound and post-compound conditions at 0.048 uM at -90 mV holding potential by QPatch method; assay type: protein-complex assay
[26] = target: T1, Voltage-gated potassium channel, KQT; KCNQ2(Kv7.2)/KCNQ3(Kv7.3) (Homo sapiens); test: Activation of human Kv7.2/7.3 assessed as difference in G-V midpoint between pre-compound and post-compound conditions at 1.2 uM at -90 mV holding potential by QPatch method; assay type: protein-complex assay
[27] = target: T1, Voltage-gated potassium channel, KQT; KCNQ2(Kv7.2)/KCNQ3(Kv7.3) (Homo sapiens); test: Activation of human Kv7.2/7.3 assessed as difference in G-V midpoint between pre-compound and post-compound conditions at 30 uM at -90 mV holding potential by QPatch method; assay type: protein-complex assay
[28] = target: T1, Voltage-gated potassium channel, KQT; KCNQ2(Kv7.2)/KCNQ3(Kv7.3) (Homo sapiens); test: Activation of human Kv7.2/7.3 assessed as difference in G-V midpoint between pre-compound and post-compound conditions at 6 uM at -90 mV holding potential by QPatch method; assay type: protein-complex assay

Row | SMILES | Activity [1] [µM] | EC50 [2] [nM] | Activity [4] [µM] | EC50 [6] [nM] | EC50 [7] [nM] | efflux ratio (P-gp) | %max [9] [%] | solubility kinetic [10] [µM] | further results
1 | O=C(Nc1ccc(Cl)nc1)c1ccc(F)c(F)c1 | 0.46 | 460 | 0.43 to 1.81 | > 10000 | > 10000 | – | – | – | Activity (Mus musculus [3]): Non-Toxic; Activity (Mus musculus [5]): Dose-dependent effect
2 | CS(=O)(=O)c1cccc(CNC(=O)c2cc(C(F)(F)F)ccc2Sc2ccccc2)c1 | 0.02 | 200 | > 30 | – | – | < 2 | 175 | 34 (≈ 15.8 µg/mL) | CLH [8]: > 3 mL/min/g
3 | CCOC(=O)Nc1ccc(NCc2ccc(F)cc2)cc1N | 0.32 | – | > 30 | – | – | – | – | – | –
4 | Cc1cc(C)c(NC(=O)C2CC3CCC2C3)c(C)c1 (stereo unspecified) | 0.04 | 40 | > 11 | 1600 | 500 | – | – | – | V1/2 [11]: 24.7 to 28.4 mV
5 | CS(=O)(=O)c1cccc(CNC(=O)c2cc(C(F)(F)F)ccc2Oc2ccccc2)c1 | 0.05 | 160 | > 30 | – | – | < 2 | 245 | 23 (≈ 10.3 µg/mL) | –
6 | C[C@H](NC(=O)c1cc(C(F)(F)F)ccc1Oc1ccccc1)c1cccc(S(C)(=O)=O)c1 | – | 40 | – | – | – | < 2 | 134 | 57 (≈ 26.4 µg/mL) | –
7 | CS(=O)(=O)c1cccc([C@H](CO)NC(=O)c2cc(C(F)(F)F)ccc2Oc2ccccc2)c1 | – | 80 | – | – | – | < 2 | 77 | 11 (≈ 5.27 µg/mL) | –
8 | O=C(N[C@@H](CO)c1ccccc1)[C@H]1CC(F)(F)CC[C@@H]1c1ccccc1 | – | 1300 | – | – | – | < 2 | 108 | 332 (≈ 119 µg/mL) | –
9 | CS(=O)(=O)c1cccc(CNC(=O)c2cc(S(F)(F)(F)(F)F)ccc2Oc2ccccc2)c1 | – | 80 | – | – | – | < 2 | 185 | 7 (≈ 3.55 µg/mL) | –
10 | CS(=O)(=O)c1cccc([C@H](CO)NC(=O)c2cc(S(F)(F)(F)(F)F)ccc2Oc2ccccc2)c1 | – | 20 to 60 | – | > 10000 | 80 | < 2 | 101 | 121 (≈ 65 µg/mL) | Activity (Mus musculus [12]): Active; inhibition (INH) [13]: Not Active; Activity (Mus musculus [14]): Active
11 | C[C@H](NC(=O)c1cc(F)c(F)cc1Oc1ccccc1)c1cccc(S(C)(=O)=O)c1 | – | 130 to 200 | – | 160 | 200 | < 2 | 132 | 145 (≈ 62.6 µg/mL) | V1/2 [15]: 26.8 mV; clearance [16]: 31 mL/min/kg; Activity (Mus musculus [12]): Active; Activity (Mus musculus [3]): Non-Toxic; AUCt/dose (Mus musculus [17]): 0.33 µg·h/mL; Activity (Mus musculus [5]): Dose-dependent effect; V1/2 [18]: 0.4 mV; V1/2 [19]: 14.3 mV; V1/2 [20]: 5.1 mV; IC50 [21]: 110 nM; Activity (Mus musculus [14]): Active; V1/2 [22]: 23.1 mV; Kp [23]: 1.3
12 | O=C(N[C@@H](CO)c1cccc(C(F)(F)F)c1)[C@H]1CC(F)(F)CC[C@@H]1c1ccccc1 | – | 50 to 80 | – | 20 | 250 | < 2 | 96 | 119 (≈ 50.9 µg/mL) | –
13 | O=C(N[C@@H](CO)c1cccc(Cl)c1)[C@H]1CC(F)(F)CC[C@@H]1c1ccccc1 | – | 100 to 300 | – | 100 | 360 | < 2 | 141 | 318 (≈ 125 µg/mL) | V1/2 [24]: 10.2 mV; V1/2 [25]: 1.8 mV; clearance [16]: 48 mL/min/kg; V1/2 [26]: 21 mV; Activity (Mus musculus [3]): Non-Toxic; AUCt/dose (Mus musculus [17]): 0.51 µg·h/mL; Activity (Mus musculus [5]): Dose-dependent effect; V1/2 [27]: 27.8 mV; V1/2 [28]: 29.5 mV; IC50 [21]: 280 nM; Kp [23]: 0.8
14 | O=C(N[C@@H](CO)c1ccccc1)[C@H]1CCCC[C@@H]1c1ccccc1 | – | 790 | – | – | – | < 2 | 165 | 455 (≈ 147 µg/mL) | –
15 | C[C@H](NC(=O)[C@H]1CCCC[C@@H]1c1ccccc1)c1ccccc1 | 0.1 | 250 | > 30 | – | – | < 2 | 115 | 57 (≈ 17.5 µg/mL) | –
16 | C[C@H](NC(=O)[C@H]1CC(F)(F)CC[C@@H]1c1ccccc1)c1ccccc1 | – | 200 to 400 | – | 4000 | 400 | < 2 | 140 | 25 (≈ 8.59 µg/mL) | –
